Active and inactive are the calls of the source. The rule behind the calls is not given here.
What was measured:
[1] = test system: BMDC; experiment: Inhibition of LPS-induced immune response in C57BL/6 mouse BMDC assessed as reduction in IL-6 secretion up to 25 uM pretreated for 30 mins followed by LPS-challenge measured after 6 hrs by ELISA; type: functional, cell-based
In short: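 Mouse BMDCs (female C57BL/6 bone marrow, GM-CSF-derived, ≥90% CD11c+ on day 7) pretreated 30 min with graded compound concentrations, then stimulated with LPS 50 ng/mL for 6 h. Supernatant TNF-α, IL-6, IL-10 and IL-12p70 quantified by sandwich ELISA. Mean ± SEM vs LPS-only cells; experiments repeated at least three times.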

[2] = test system: BMDC; experiment: Inhibition of LPS-induced immune response in C57BL/6 mouse BMDC assessed as reduction in IL-6 secretion at 25 uM treated 6 hrs post LPS-challenge measured after 30 mins by ELISA; type: functional, cell-based
In short: (§1)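 Bone marrow DCs from 6-week-old female C57BL/6 mice, RBC-lysed, cultured in RPMI-1640/10% FBS with 10 ng/mL rmGM-CSF, 37 °C, 5% CO2. Cells given LPS 50 ng/mL for 6 h, then 25 μM compound added for 30, 60, 90 or 120 min. Supernatant TNF-α, IL-6, IL-10, IL-12p70 measured by sandwich ELISA. Mean ± SEM, compared with LPS-only DCs.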

[3] = test system: BMDC; experiment: Inhibition of LPS-induced immune response in C57BL/6 mouse BMDC assessed as reduction in IL-12p70 secretion at 25 uM treated 6 hrs post LPS-challenge measured after 30 mins by ELISA; type: functional, cell-based; in short: as §1
[4] = test system: BMDC; experiment: Inhibition of LPS-induced immune response in C57BL/6 mouse BMDC assessed as reduction in IL-12p70 secretion at 25 uM treated 6 hrs post LPS-challenge measured after 60 to 120 mins by ELISA; type: functional, cell-based; in short: as §1
[5] = test system: BMDC; experiment: Increase in microRNA146a expression in LPS-induced C57BL/6 mouse BMDC at 25 uM pretreated for 30 mins followed by LPS-challenge measured after 6 hrs by qRT-PCR analysis; type: functional, cell-based
In short: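 Total RNA was extracted from BMDCs with TRIzol and reverse transcribed. miR-146a, miR-155 and miR-187 were quantified by real-time qPCR with gene-specific primers.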

[6] = test system: Mus musculus; experiment: Antiinflammatory activity in Balb/c mouse model of LPS-induced endotoxemia assessed as reduction in serum IL6 level at 1 mg/kg, ip pretreated for 1 hr followed by LPS-challenge measured after 2 hrs by ELISA; type: functional, organism-based
In short: (§2)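 BALB/c mice were dosed with 1 mg·kg−1 i.p. 1 h before LPS 10 mg·kg−1 i.p. Serum was taken 2 h later, and TNF-α, IL-6 and IL-10 were measured by sandwich ELISA. Means ± SEM.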

[7] = test system: Mus musculus; experiment: Antiinflammatory activity in Balb/c mouse model of LPS-induced endotoxemia assessed as increase in serum IL10 level at 1 mg/kg, ip pretreated for 1 hr followed by LPS-challenge measured after 2 hrs by ELISA; type: functional, organism-based; in short: as §2
[8] = test system: BMDC; experiment: Inhibition of Escherichia coli DH5alpha infection-induced immune response in C57BL/6 mouse BMDC assessed as reduction in TNFalpha secretion at 25 uM pretreated for 60 to 120 mins followed by Escherichia coli DH5alpha infection for 6 hrs by ELISA; type: functional, cell-based
In short: (§3)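 C57BL/6 BMDCs received 25 μM compound and E. coli DH5α, 3 × 10^6 CFU·mL−1. Schedules were: compound 30 min before a 6 h infection; co-addition for 6 h; or compound for 30, 60, 90 or 120 min plus 6 h infection. Supernatant TNF-α, IL-6, IL-10 and IL-12p70 were measured by ELISA. At least three experiments in triplicate.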

[9] = test system: BMDC; experiment: Inhibition of Escherichia coli DH5alpha infection-induced immune response in C57BL/6 mouse BMDC assessed as reduction in IL-12p70 secretion at 25 uM pretreated for 60 to 120 mins followed by Escherichia coli DH5alpha infection for 6 hrs by ELISA; type: functional, cell-based; in short: as §3
[10] = test system: BMDC; experiment: Inhibition of Escherichia coli K1 infection-induced immune response in C57BL/6 mouse BMDC assessed as reduction in IL-6 secretion at 25 uM pretreated for 30 mins followed by Escherichia coli K1 infection for 6 hrs by ELISA; type: functional, cell-based
In short: (§4)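 BMDCs from C57BL/6 mice were given 25 μM compound and E. coli K1, […]. Timing was: compound 30 min before a 6 h infection; cotreatment for 6 h; or compound for 30–120 min with 6 h infection. Supernatant cytokines (TNF-α, IL-6, IL-10, IL-12p70) were measured by ELISA. At least three experiments in triplicate.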

[11] = test system: BMDC; experiment: Inhibition of Escherichia coli K1 infection-induced immune response in C57BL/6 mouse BMDC assessed as reduction in IL-12p70 secretion at 25 uM pretreated for 30 mins followed by Escherichia coli K1 infection for 6 hrs by ELISA; type: functional, cell-based; in short: as §4
[12] = test system: BMDC; experiment: Inhibition of Escherichia coli K1 infection-induced immune response in C57BL/6 mouse BMDC assessed as reduction in IL-12p70 secretion at 25 uM pretreated for 60 to 120 mins followed by Escherichia coli K1 infection for 6 hrs by ELISA; type: functional, cell-based; in short: as §4
[13] = test system: BMDC; experiment: Inhibition of Escherichia coli K1 infection-induced immune response in C57BL/6 mouse BMDC assessed as increase in IL10 secretion at 25 uM pretreated for 60 to 120 mins followed by Escherichia coli K1 infection for 6 hrs by ELISA; type: functional, cell-based; in short: as §4
[14] = test system: Mus musculus; experiment: Antiseptic activity in Balb/c mouse model of Escherichia coli K1 infection-induced sepsis assessed as reduction in infiltration of immune cells in lungs at 1 mg/kg, ip pretreated for 1 hr followed by Escherichia coli K1 infection measured after 12 hrs by hematoxylin and eosin staining based microscopic analysis; type: functional, organism-based
In short: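 BALB/c mice were given 1 mg·kg−1 i.p. 1 h before i.p. E. coli K1 (1 × 10^6 CFU per mouse). At 12 h, lungs were perfused and formalin-fixed. Sections were H&E-stained and examined by microscope. Representative of three independent experiments.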

[15] = test system: Mus musculus; experiment: Antiinflammatory activity in Balb/c mouse model of LPS-induced endotoxemia assessed as increase in IL10 producing Tr1 population in splenocyte at 1 mg/kg, ip pretreated for 1 hr followed by LPS-challenge measured after 12 hrs by flow cytometric analysis; type: functional, organism-based

What does the source list for `COc1ccc(-c2oc3cc(O)cc(O)c3c(=O)c2O)cc1O` [TAMARIXETIN]?
inhibition [1]: Active; inhibition [2]: Active; inhibition [3]: Active; inhibition [4]: inactive; Activity [5]: Active; Activity [6]: Active; Activity [7]: Active; inhibition [8]: inactive; inhibition [9]: inactive; inhibition [10]: Active; inhibition [11]: Active; inhibition [12]: inactive; inhibition [13]: inactive; Activity [14]: Active; Activity [15]: Active

— ChEMBL document CHEMBL4145607, “Tamarixetin Exhibits Anti-inflammatory Activity and Prevents Bacterial Sepsis by Increasing IL-10 Production” (J Nat Prod, 2018)
